Results from ChEMBL document CHEMBL2412970, “Synthesis and anticancer activity of 2,4-disubstituted furo[3,2-b]indole derivatives” (Eur J Med Chem, 2013).
The source made the active and inactive calls. The rule behind the calls is not given here.

Key:
UACC-62 = assay: Cytotoxicity against human UACC62 cells after 48 hrs by sulforhodamine B assay; type: functional; conditions: UACC-62, 48 h
A498 [1] = assay: Induction of apoptosis in human A498 cells assessed as caspase-3 activation at 0.5 uM after 24 hrs by Western blotting analysis; type: functional, cell-based
Procedure, shortened: (§1)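 A498 cells exposed for 6, 12, 24, 36 or 48 h, then washed in PBS and lysed. Lysates were held on ice for 30 min and spun at 12 000g for 20 min. Supernatant protein was measured by Bradford assay, run on 10% SDS-PAGE and transferred to nitrocellulose. Blots were probed for AIF, Endo G, Apaf-1, cytochrome c, caspase 9 and caspase 3, with β-actin as loading control; n = 3 independent experiments.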

HCC 2998 = assay: Cytotoxicity against human HCC2998 cells after 48 hrs by sulforhodamine B assay; type: functional; conditions: HCC 2998, 48 h
A498 [2] = assay: Cell cycle arrest in human A498 cells assessed as accumulation at G2/M phase at 0.5 uM by propidium iodide staining-based flow cytometry; type: functional; conditions: TDE = time-dependent effect
RXF 393 = assay: Cytotoxicity against human RXF393 cells after 48 hrs by sulforhodamine B assay; type: functional; conditions: RXF 393, 48 h
SK-MEL-28 = assay: Cytotoxicity against human SK-MEL-28 cells after 48 hrs by sulforhodamine B assay; type: functional; conditions: SK-MEL-28, 48 h
MOLT-4 = assay: Cytotoxicity against human MOLT4 cells after 48 hrs by sulforhodamine B assay; type: functional; conditions: MOLT-4, 48 h
MDA-MB-231 = assay: Cytotoxicity against human MDA-MB-231 cells after 48 hrs by sulforhodamine B assay; type: functional; conditions: MDA-MB-231, 48 h
SF-539 = assay: Cytotoxicity against human SF539 cells after 48 hrs by sulforhodamine B assay; type: functional; conditions: SF-539, 48 h
UACC-257 = assay: Cytotoxicity against human UACC257 cells after 48 hrs by sulforhodamine B assay; type: functional; conditions: UACC-257, 48 h
A498 [3] = assay: Induction of apoptosis in human A498 cells assessed as increase in Endo G level at 0.5 uM after 6 to 48 hrs by Western blotting analysis; type: functional, cell-based; procedure, shortened: as §1
COLO 205 = assay: Cytotoxicity against human COLO205 cells after 48 hrs by sulforhodamine B assay; type: functional; conditions: COLO 205, 48 h
A498 [4] = assay: Induction of apoptosis in human A498 cells assessed as increase in AIF level at 0.5 uM after 6 to 48 hrs by Western blotting analysis; type: functional, cell-based; procedure, shortened: as §1
A498 [5] = assay: Cell cycle arrest in human A498 cells assessed as accumulation at sub-G1 phase at 0.5 uM by propidium iodide staining-based flow cytometry; type: functional; conditions: TDE = time-dependent effect
DU-145 = assay: Cytotoxicity against human DU145 cells after 48 hrs by sulforhodamine B assay; type: functional; conditions: DU-145, 48 h
[6] = Cytotoxicity against human Hep3B cells after 48 hrs by MTT assay; type: functional, cell-based, Hep 3B2
A498 [7] = assay: Induction of apoptosis in human A498 cells assessed as increase in cytochrome C level at 0.5 uM after 6 to 48 hrs by Western blotting analysis; type: functional, cell-based; procedure, shortened: as §1
A498 [8] = assay: Cell cycle arrest in human A498 cells assessed as accumulation at sub-G1 phase at 0.5 uM after 24 hrs by propidium iodide staining-based flow cytometry (reference value: 0.10 +/- 0.07%); type: functional
NCI/ADR-RES = assay: Cytotoxicity against human NCI/ADR-RES cells after 48 hrs by sulforhodamine B assay; type: functional
SK-MEL-5 = assay: Cytotoxicity against human SK-MEL-5 cells after 48 hrs by sulforhodamine B assay; type: functional; conditions: SK-MEL-5, 48 h
A498 [9] = assay: Induction of apoptosis in human A498 cells assessed as late apoptotic cells at 0.5 uM after 36 hrs by AnnexinV/FITC-propidium iodide staining-based flow cytometry (reference value: 9.6%); type: functional
Procedure, shortened: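 Flow cytometry with annexin V-FITC/PI double labeling of A498 cells treated for 12, 24, 36 or 48 h; untreated cells served as the 0 h control. Stained in binding buffer for 15 min at room temperature in the dark, with more binding buffer added just before analysis. Annexin V+/PI− (Q4) counted as early apoptotic and annexin V+/PI+ (Q2) as late apoptotic.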

CAKI-1 = assay: Cytotoxicity against human Caki1 cells after 48 hrs by sulforhodamine B assay; type: functional; conditions: CAKI-1, 48 h
[10] = read-out: pLC50 (the source's name) (converted)

## OCc1ccc(Cn2c3ccccc3c3oc(CO)cc32)o1
UACC-62
  GI50: 3.24 µM
UACC-62; [10]
  CC50: > 100 µM
UACC-62; read-out: pTGI
  TGI: > 100 µM
A498 [1]
  Activity: Active
HCC 2998
  GI50: > 100 µM
HCC 2998; [10]
  CC50: > 100 µM
HCC 2998; read-out: pTGI
  TGI: > 100 µM
A498 [2]
  Activity: tde
RXF 393
  GI50: 75.9 µM
RXF 393; [10]
  CC50: > 100 µM
RXF 393; read-out: pTGI
  TGI: > 100 µM
SK-MEL-28
  GI50: > 100 µM
SK-MEL-28; [10]
  CC50: > 100 µM
SK-MEL-28; read-out: pTGI
  TGI: > 100 µM
MOLT-4
  GI50: 77.6 µM
MOLT-4; [10]
  CC50: > 100 µM
MOLT-4; read-out: pTGI
  TGI: > 100 µM
MDA-MB-231
  GI50: 74.1 µM
MDA-MB-231; [10]
  CC50: > 100 µM
MDA-MB-231; read-out: pTGI
  TGI: > 100 µM
SF-539
  GI50: > 100 µM
SF-539; [10]
  CC50: > 100 µM
SF-539; read-out: pTGI
  TGI: > 100 µM
UACC-257
  GI50: 1.45 µM
UACC-257; [10]
  CC50: > 100 µM
UACC-257; read-out: pTGI (converted)
  TGI: 4.37 µM
A498 [3]
  Activity: Active
COLO 205
  GI50: 61.7 µM
COLO 205; [10]
  CC50: > 100 µM
COLO 205; read-out: pTGI
  TGI: > 100 µM
A498 [4]
  Activity: Active
A498 [5]
  Activity: tde
DU-145
  GI50: > 100 µM
DU-145; [10]
  CC50: > 100 µM
DU-145; read-out: pTGI
  TGI: > 100 µM
[6]
  IC50: > 50 µM
A498 [7]
  Activity: Active
A498 [8]
  Activity: 0.91%
NCI/ADR-RES
  GI50: > 100 µM
NCI/ADR-RES; [10]
  CC50: > 100 µM
NCI/ADR-RES; read-out: pTGI
  TGI: > 100 µM
SK-MEL-5
  GI50: > 100 µM
SK-MEL-5; [10]
  CC50: > 100 µM
SK-MEL-5; read-out: pTGI
  TGI: > 100 µM
A498 [9]
  Activity: 20.3%
CAKI-1
  GI50: 51.3 µM
CAKI-1; [10]
  CC50: > 100 µM
CAKI-1; read-out: pTGI
  TGI: > 100 µM
